The source made the active and inactive calls. The rule behind the calls is not given here. Where only a bound is given, the exact number is not on record here.

As usually defined, the EC50 is the concentration at which the effect is half-maximal. In general, IC50 refers to the concentration at which inhibition is half-maximal. In general, half-life refers to the time in which the quantity being followed falls by half.

Series [1] can be described thus: AUC ratio in orally dosed Sprague-Dawley rat blood assessed as phosphate metabolite to parent compound. The series is classed as ADME, organism-based. To be noted: in vivo, po. In short, it runs like this: (§1)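 Phosphate-to-parent ratio computed as blood AUC ratio after oral dosing in rats, dogs and monkeys.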
A short description of series [2]: AUC ratio in orally dosed cynomolgus monkey blood assessed as phosphate metabolite to parent compound. Format: ADME, organism-based, Macaca fascicularis. Particulars: in vivo, po. In short, it runs like this: as §1
A short description of series [3]: AUC ratio in orally dosed human blood assessed as phosphate metabolite to parent compound. Format: ADME, organism-based. Particulars: po.
Series [4] is described as follows: AUC ratio in orally dosed Beagle dog blood assessed as phosphate metabolite to parent compound. The series is classed as ADME, organism-based, Canis lupus familiaris. To be noted: in vivo, po. In short, it runs like this:
as §1

For series [5], the target named is T1, Sphingosine 1-phosphate receptor 4 (Homo sapiens, UniProt O95977).
T1 sequence (O95977 whole entry): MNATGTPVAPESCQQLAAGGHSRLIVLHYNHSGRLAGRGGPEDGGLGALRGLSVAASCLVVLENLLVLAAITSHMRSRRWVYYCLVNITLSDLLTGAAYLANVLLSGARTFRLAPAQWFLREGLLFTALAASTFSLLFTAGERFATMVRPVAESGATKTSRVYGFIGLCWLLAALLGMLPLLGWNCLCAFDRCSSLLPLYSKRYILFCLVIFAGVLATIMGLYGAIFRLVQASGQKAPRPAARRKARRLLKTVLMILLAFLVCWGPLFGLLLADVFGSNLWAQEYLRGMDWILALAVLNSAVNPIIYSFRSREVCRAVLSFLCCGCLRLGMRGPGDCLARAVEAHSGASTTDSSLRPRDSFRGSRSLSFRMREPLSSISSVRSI
Description: Agonist activity at recombinant human S1P4 expressed in CHO cell membranes assessed as stimulation of [35S]-GTPgammaS binding measured after 45 mins by liquid scintillation counting method. The series is classed as functional, Membrane. In general terms: GTPγS resists hydrolysis and so accumulates on activated G proteins.

Series [6] in a line: Antimigratory activity against human T cells assessed as inhibition of S1P-induced T cell migration preincubated for 10 mins followed by addition of S1P measured after 120 mins by calcein-AM dye based fluorescence analysis. Format: functional.
The subject of series [7] is Rattus norvegicus. Put plainly: Antiinflammatory activity in complete freund's adjuvant-induced Lewis rat model of arthritis assessed as reduction in paw edema at 0.3 mg/kg, po administered via gavage once daily and measured at day 13 to 20 by plethysmometric method. Format: functional, organism-based. Particulars: time 13-20 day.
The test system of series [8] is Rattus norvegicus. Description: Antiinflammatory activity in complete freund's adjuvant-induced Lewis rat model of arthritis assessed as increase in paw volume at 1 mg/kg, po administered via gavage once daily by plethysmometric method. Format: functional, organism-based.
Series [9] concerns Rattus norvegicus. Description: Antiinflammatory activity in complete freund's adjuvant-induced Lewis rat model of arthritis assessed as reduction in paw edema administered via oral gavage once daily by plethysmometric method. The series is classed as functional, organism-based.
The nature of series [10]: Ratio of drug metabolism in Lewis rat blood assessed as phosphate ester metabolite to parent drug at 5 mg/kg, po measured at 24 hrs by LC-MS/MS analysis. The series is classed as ADME, organism-based. Particulars: in vivo. The essentials:
(§2)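 Lewis rats (n = 2−4) dosed orally at 0.5, 1, 2 or 5 mg/kg; blood parent and phosphate metabolite concentrations and lymphocyte counts taken 4 and 24 h post-dose; phosphate-to-parent ratio from 24 h levels; significance versus vehicle by ANOVA with Dunnett's test.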

Series [11] relates to Rattus norvegicus. Description: Reduction in circulating lymphocytes count in Lewis rat at 5 mg/kg, po measured at 4 hrs by hematology analyzer based analysis. Format: functional. Details: scale not given: the % may be the effect or the level left. The essentials: (§3)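 Lewis rats (n = 2−4) dosed orally; whole-blood lymphocyte counts taken 4 h and 24 h after dosing and reduction expressed versus vehicle-treated rats. Significance by ANOVA with Dunnett's test (p < 0.05 vs vehicle). Blood levels of parent and phosphate metabolite measured at the same time points in this PK/PD screen.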

Series [12] can be described thus: Drug concentration in Lewis rat blood assessed as concentration of parent compound at 5 mg/kg, po measured at 4 hrs by LC-MS/MS analysis. The series is classed as ADME, organism-based. To be noted: read-out: Ct. The essentials: as §2
The nature of series [13]: Drug concentration in Lewis rat blood assessed as concentration of parent compound at 5 mg/kg, po measured at 24 hrs by LC-MS/MS analysis. Particulars: Lewis, blood, read-out: Ct. Format: ADME, organism-based. In short, it runs like this:
as §2

Series [14] in a line: Pulmonary toxicity in Lewis rat assessed as fold elevation of BAL protein content at 5 mg/kg, po by chemistry analyzer based analysis relative to control. Format: organism-based. To be noted: in vivo. The essentials: (§4)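 Lewis rats dosed orally; bronchoalveolar lavage protein measured at study end, expressed as fold over vehicle control.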
Series [15] is described as follows: Reduction in circulating lymphocytes count in Lewis rat at 5 mg/kg, po measured at 24 hrs by hematology analyzer based analysis. Format: ADME, organism-based. Details: scale not given: the % may be the effect or the level left. Particulars: in vivo. In short, it runs like this:
as §3

Series [16] can be described thus: Cardiotoxicity in human iPSC derived cardiomyocytes assessed as change in heart rate at 10 nM measured over 2 hrs by multi-electrode array relative to control. Format: toxicity, cell-based. Particulars: stem cell-derived cardiomyocyte, 0.01 µM. The essentials:
(§5)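 Phosphate metabolite of each compound prepared and tested on cultured human induced pluripotent stem cell-derived cardiomyocytes at 1 and 10 nM; beat rate change averaged over three or more replicates per concentration unless noted (some n = 2).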

Series [17] can be described thus: Drug metabolism in Lewis rat blood assessed as concentration of parent compound at 1 mg/kg, po measured at 24 hrs by LC-MS/MS analysis. Format: ADME, organism-based. Particulars: Lewis, blood, read-out: Ct. The essentials: as §2
Series [18] can be described thus: Cardiotoxicity in human iPSC derived cardiomyocytes assessed as change in heart rate at 1 nM measured over 2 hrs by multi-electrode array relative to control. Format: toxicity, cell-based. To be noted: stem cell-derived cardiomyocyte, 0.001 µM. The essentials: as §5
Series [19] is described as follows: Pulmonary toxicity in Lewis rat assessed as fold elevation of BAL protein content at 1 mg/kg, po by chemistry analyzer based analysis relative to control. Format: organism-based. To be noted: in vivo. The essentials: as §4
A short description of series [20]: Drug concentration in Lewis rat blood assessed as concentration of parent compound at 1 mg/kg, po measured at 4 hrs by LC-MS/MS analysis. Particulars: Lewis, blood, read-out: Ct. The series is classed as ADME, organism-based. The essentials:
as §2

Series [21] is described as follows: Drug metabolism in Lewis rat blood assessed as phosphate ester metabolite to parent ratio at 1 mg/kg, po measured at 24 hrs by LC-MS/MS analysis. To be noted: in vivo.
Series [22] is described as follows: Reduction in circulating lymphocytes count in Lewis rat at 1 mg/kg, po measured at 24 hrs by hematology analyzer based analysis. The series is classed as organism-based. Details: scale not given: the % may be the effect or the level left. To be noted: in vivo. The essentials:
as §2

The nature of series [23]: Half life in Lewis rat at 1 mg/kg, po measured at 4 to 72 hrs. The series is classed as ADME, organism-based. Particulars: in vivo, time 4-72 hrs. The essentials: (§6)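 Half-life estimated from oral-dosing blood PK profiles in Lewis rats sampled at four time points: 4, 24, 48 and 72 h.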
In series [24] the test system is Rattus norvegicus. Put plainly: Reduction in circulating lymphocytes count in Lewis rat at 1 mg/kg, po measured at 4 hrs by hematology analyzer based analysis. The series is classed as functional. Details: scale not given: the % may be the effect or the level left. In short, it runs like this: as §2
The test system of series [25] is Rattus norvegicus. Put plainly: Reduction in circulating lymphocytes count in Lewis rat at 0.3 mg/kg, po measured at 4 hrs by hematology analyzer based analysis. Format: functional. The arrangement: scale not given: the % may be the effect or the level left.
A short description of series [26]: Reduction in circulating lymphocytes count in Lewis rat at 0.3 mg/kg, po measured at 24 hrs by hematology analyzer based analysis. The series is classed as ADME, organism-based. The arrangement: scale not given: the % may be the effect or the level left. Particulars: in vivo.
Series [27] is described as follows: Drug concentration in Lewis rat blood assessed as concentration of parent compound at 2 mg/kg, po measured at 4 hrs by LC-MS/MS analysis. Format: ADME, organism-based. To be noted: Lewis, blood, read-out: Ct. The essentials:
as §2

Series [28] is described as follows: Pulmonary toxicity in Lewis rat assessed as fold elevation of BAL protein content at 15 mg/kg, po by chemistry analyzer based analysis relative to control. Particulars: in vivo. Format: organism-based. In short, it runs like this: as §4
Series [29] in a line: Half life in Lewis rat at 2 mg/kg, po measured at 4 to 72 hrs. Format: ADME, organism-based. Particulars: Lewis, in vivo, time 4-72 hrs. In short, it runs like this:
as §6

Series [30] in a line: Ratio of drug metabolism in Lewis rat blood assessed as phosphate ester metabolite to parent drug at 2 mg/kg, po measured at 24 hrs by LC-MS/MS analysis. Particulars: in vivo. The series is classed as ADME, organism-based. The essentials: as §2
The nature of series [31]: Reduction in circulating lymphocytes count in Lewis rat at 2 mg/kg, po measured at 24 hrs by hematology analyzer based analysis. Format: Functional, organism-based. Details: scale not given: the % may be the effect or the level left. To be noted: in vivo. The essentials:
as §3

The test system of series [32] is Rattus norvegicus. Put plainly: Reduction in circulating lymphocytes count in Lewis rat at 2 mg/kg, po measured at 4 hrs by hematology analyzer based analysis. Format: functional. Particulars: 2 mg/kg, 4 h. The arrangement: scale not given: the % may be the effect or the level left. The essentials:
as §3

Series [33] in a line: Drug concentration in Lewis rat blood assessed as concentration of parent compound at 2 mg/kg, po measured at 24 hrs by LC-MS/MS analysis. Format: ADME, organism-based. To be noted: in vivo, read-out: Ct. In short, it runs like this:
as §2

`CCCCCCCCc1ccc(CCC(N)(CO)CO)cc1` [FINGOLIMOD]: the “Ratio AUC” value in series [1] was found to be 5.6; in [2], 5.9; in [3] it was 0.42; in series [4] it was 3.7.
Turning to `CCCCCCCCc1ccc(CCC(N)(CO)COP(=O)(O)O)cc1` (stereo not drawn), the EC50 in series [5] is 1.6 nM. Besides, in [6], the IC50 is 1.2 nM.
`COCCCCCC1CCc2cc([C@H]3CC[C@](N)(CO)C3)ccc2C1` (single isomer, unassigned; 24): the result in the series on Rattus norvegicus [7] and with Rattus norvegicus [8] was inactive. The Activity result in the series with Rattus norvegicus [9] was “Dose-dependent effect”.
In the case of `CCCC[S+]([O-])C[C@@H]1CCc2cc([C@H]3CC[C@](N)(CO)C3)ccc2C1` (stereo partly drawn), the Ratio in series [10] came to 2.3. Moreover, the values for the Activity (in the series on Rattus norvegicus [11]; in series [15]) were 0% and 75%, respectively. Moreover, in [12], the concentration at 4 h is 109 nM. In series [13], the concentration at 24 h was determined as 10 nM. In [14], the “fold change (FC)” value was 1.5.
Regarding `CCCCCC[C@@H]1CCc2cc([C@H]3CC[C@](N)(CO)C3)ccc2C1` [BMS-986104], the “Ratio AUC” value came out at 2.5 in series [1], 0.3 in series [2], 0.1 in series [3] and 2.4 in series [4]. The Activity in [16] was -33%; in series [18], -2%; in series [22], 76%; with Rattus norvegicus [24], 23%. Besides, the concentration at 24 h in series [17] came to 51 nM. Also, in [19], the “fold change (FC)” value amounted to 1.1. Besides, the concentration at 4 h in series [20] came out at 36 nM. In addition, the Ratio in [21] was found to be 1.2. The half-life in series [23] is > 100 h.
With `CCCCCC[C@@H]1CCc2cc([C@H]3CC[C@](N)(COP(=O)(O)O)C3)ccc2C1`, the IC50 in series [6] was 2.5 nM.
Take `C/C=C\CCC[C@@H]1CCc2cc([C@H]3CC[C@](N)(CO)C3)ccc2C1`: the Activity amounted to 0% in the series with Rattus norvegicus [25] and 22% in series [26].
Turning to `COCCCC1CCc2cc([C@H]3CC[C@](N)(CO)C3)ccc2C1` (stereo in doubt; 22a), the concentration at 4 h in [27] came to 141 nM. In addition, the “fold change (FC)” value in [28] was found to be 3. Besides, the half-life in [29] is 13 h. Further, the Ratio in [30] is listed as 2.8. In addition, the values for the Activity (in series [31]; with Rattus norvegicus [32]) were 74% and 76%, respectively. Further, the concentration in series [33] came to 33 nM.

Values taken from ChEMBL document CHEMBL4732158, “Bicyclic Ligand-Biased Agonists of S1P: Exploring Side Chain Modifications to Modulate the PK, PD, and Safety Profiles” (J Med Chem, 2021).
